# Screens deposited in PubChem by SRMLSC.
# Only a selection was taken, and hits are over-represented in it overall.
# Yeast life ext: compounds extending yeast replicative lifespan, primary screen, S. cerevisiae, OD615 | S. cerevisiae growth with nicotinamide; deaD strain in restrictive glucose medium | inhibition of the nicotinamide effect, % at 10 µM | actives 0.68% (n = 130,000) | AID 775, 2007;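 active means inhibition above a set limit, placed 3 SD over the median of all compounds, cut at about 26% in these data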;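 further: 0% = nicotinamide-treated wells and 100% = cells grown without nicotinamide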
#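 Test system: DeaD-strain S. cerevisiae / Buffer or medium: restrictive glucose medium / Also added: nicotinamide 1.5 mM / Doses: one concentration, 10 µM, DMSO 0.25% / Schedule: 48 h at 30 °C / Signal: OD615 measurement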
# BB579 growth dn: growth inhibitors of yeast BB579 in restrictive medium, primary screen, yeast lifespan-shortening project, S. cerevisiae; actives 0.51% (n = 140,000); inhibition, % at 10 µM; AID 804, 2007; OD615, 48 h;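 active means inhibition above a set limit, 3 SD over the mean compound inhibition, cut at about 44% in these data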
#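 Test system: S. cerevisiae DeaD strain BB579 yeast; Medium: restrictive CSMM-D medium; Compound: one dose, 10 µM compound with 0.25% DMSO; Incubation: 4 h cell preincubation, 48 h compound exposure, 30 °C humidified; Signal: OD at 615 nm; Benchmarks: amphotericin B at 10 µg/mL as positive control.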
# PostGolgi ctrl: growth inhibition of yeast control strain, primary screen, counter-screen for post-Golgi transport modulator project; efflux-deficient yeast background strain, growth absorbance A615, 16 h; inhibition, % at 10 µM; actives 5% (n = 98,000); AID 738, 2007
# PostGolgi yeast: phenotypic screen on post-Golgi transport, primary screen | post-Golgi transport phenotypic cell assay | inhibition, % at 10 µM | actives 0.9% (n = 98,000);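 further: yeast cells grown in 1536-well plates; yeast grown about 18 h at 30C before absorbance read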
# * marks the source's active call; other numbers are inactive results; / = no result given. Unless noted, no stated cut-off is given here; in the data, active means inhibition above about 30%; inactive means the rest.
SMILES,Yeast life ext,BB579 growth dn,PostGolgi ctrl,PostGolgi yeast
CCN(CC)C(=O)CSc1nc2ccccc2c(=O)n1CCC(=O)NCc1ccc(F)cc1,-12,-44,2,1
COc1ccc(OC)c(Nc2nc(-c3sc(C)nc3C)cs2)c1,-27,-38,48*,0
CC(=O)c1ccc(N2CCN(C(=O)c3ccco3)CC2)c(F)c1,-12,5,5,-18
COc1ccccc1NC(=O)NC1(C(=O)N2CCC(O)CC2)CCCCC1,1,-15,4,0
CN(Cc1ccccc1)Cc1nc2c(c(=O)n(C)c(=O)n2C)n1Cc1ccccc1Cl,-7,-32,40*,1
O=C(Nc1cccnc1)c1cccc(F)c1,-4,-29,/,/
O=C(CCC1CCCCC1)N1CCN(Cc2ccc3c(c2)OCO3)CC1,-17,-3,38*,73*
CC1=C(C(=O)N2CCOCC2)C(c2ccc(C)cc2)NC(=S)N1 (configuration not stated),-3,-13,/,/
Cc1c(C(=O)N2CCc3ccccc3C2)sc2nc(-c3ccccc3)cn12,-8,-15,47*,5
CCOc1ccc(S(=O)(=O)N2Cc3ccccc3CC2C(=O)NCCCn2ccnc2)cc1 (configuration not stated),-4,-92,34*,-4
CCOC(=O)C1CCCN(c2ncnc3c2cnn3-c2cccc(C)c2)C1 (configuration not stated),-9,-23,19,5
CCOC(=O)c1[nH]c(C)c(C(=O)NC(C)(C)C)c1C,-10,3,31*,-4
O=c1c2ccccc2c(-c2ccccc2)nn1Cc1ccc(Cl)cc1,-17,-34,6,-8
CCC(=O)c1ccc(N2CCN(C(=O)COc3ccc(F)cc3)CC2)c(F)c1,-31,-49,31*,-10
COc1ccccc1OCCCCN1CCN(c2ccccc2OC)CC1,-5,-56,4,-2
COc1cc(N)c(Cl)cc1NC(=O)c1ccccc1,-35,-39,39*,8
CCc1ccc2oc(=O)cc(CN3CCN(c4ccc(F)cc4)CC3)c2c1,-18,-62,38*,13
ON=Cc1cccn1-c1ccccc1,8,-19,-1,30*
CN(C(=O)COc1cc(=O)n(C)c2ccccc12)c1ccc(Cl)cc1,-4,10,18,1
Cc1ccc(S(=O)(=O)NC(c2ccccc2)C(C)C(=O)n2nc(C)cc2C)cc1 (configuration not stated),-3,-24,9,-5
CC(=O)N1CCN(c2ccccc2NC(=O)COc2ccc(Cl)cc2Cl)CC1,-11,-19,50*,0
Cc1nn(-c2ccc(Cl)c(Cl)c2Cl)c(=O)c2ccccc12,3,-45,29,-9
COc1ccc(N/N=C(\C=N\O)C(=O)c2ccc(OC)cc2)cc1,-9,-20,35*,8
Cc1c(C(=O)N2CCOCC2)sc2nc(-c3ccccc3)cn12,-17,-27,7,-4
Cc1ccccc1N(CC(=O)N/N=C/c1ccc(F)cc1)C(=O)c1ccccc1,-2,-1,16,8
SMILES,Yeast life ext,BB579 growth dn,PostGolgi ctrl,PostGolgi yeast
COc1cc(C)nc(Oc2ccc(OCCOc3ccc(C)cc3)nn2)n1,-18,-18,19,-8
Cc1ccc(C)c(NC(=O)CSc2ccc(-c3ccco3)nn2)c1,3,-29,/,/
CC(C)n1c(O)c(N=Nc2ccc(Cl)nn2)c2ccccc21,5,-22,/,/
Cc1cc(C)nc(N2CCC(C(=O)N3CCN(c4cc(Cl)ccc4C)CC3)CC2)n1,-19,5,43*,-3
Cn1c2ccccc2c2cc(C(=O)NNS(=O)(=O)c3ccc(F)cc3)sc21,-13,-58,55*,15
CC1CC(C)CN(c2ccc(C(=O)NCc3ccc4c(c3)OCO4)cc2[N+](=O)[O-])C1 (configuration not stated),16,-13,/,/
Brc1ccc2ncnc(NCc3ccccc3)c2c1,-4,8,14,2
O=c1cc(N2CCCCC2)c(-c2ccccc2)nn1Cc1cccc(Cl)c1,-6,-38,31*,-4
CCCc1cc(C(=O)Nc2cccnc2Cl)no1,-23,-38,30*,0
O=C1CCCC2=C1C1(CCCCC1)N=C(Nc1nc3ccccc3s1)N2,4,-60,33*,2
Cc1ccc(-c2cc(C(=O)NCc3ccc4c(c3)OCO4)[nH]n2)c(O)c1C,-17,-44,31*,-3
OCCNC(=S)NCCc1ccccc1,3,-20,/,/
Cc1ccc(OCCN2CCN(c3ncnc4sc(C)c(C)c34)CC2)cc1,-5,-41,20,0
CCOC(=O)C1=C(C)C(c2ccccc2)NC(=S)N1 (configuration not stated),-12,14,0,-7
O=C(C1CCCN(S(=O)(=O)c2ccccc2)C1)N1CCCc2ccccc21 (configuration not stated),-8,-19,36*,-1
O=C1N2CCSC2=NC1(Nc1ccccn1)C(F)(F)F (configuration not stated),-4,28,48*,0
CCSc1cnc(-c2ccccc2)n1CC,-4,-15,3,-4
Cn1cccc1Cc1nnc(SCC(=O)N2CCc3ccccc32)n1-c1ccc(F)cc1,0,-44,6,-1
Fc1ccc(-n2[nH]nnc2=S)cc1N1CCCC1,-22,-14,5,1
N/C(=N/O)C(c1ccccc1)c1ccccc1,-2,-14,/,/
COc1ccccc1N1CCN(C(c2ccccn2)c2nnnn2C2CCCCC2)CC1 (configuration not stated),-3,-12,8,4
CC(=O)Nc1cc(NC(C)=O)cc(C(=O)NC(C)(C)C)c1,-18,2,5,7
C/C(=N\NC(=O)CSc1nnc(C)s1)c1ccc(Cl)cc1,-6,-17,/,/
C/C(=N\NC(=O)c1cccnc1)c1cc(C)oc1C,6,3,/,/
O=C1c2ccccc2C(Nc2ccccc2)N1c1ccc(Cl)cn1 (configuration not stated),-3,6,9,-7
Cc1cc2cc(CN(CCN3CCOCC3)C(=O)Nc3ccccc3F)c(=O)[nH]c2cc1C,12,-18,0,18
Cc1ccc(NC(=O)CCC(=O)OCC(=O)c2ccc(Oc3ccc([N+](=O)[O-])cc3)cc2)c(C)c1,-15,-33,12,2
S=C(NCc1ccco1)Nc1ccc(Cl)c(Cl)c1,-12,-27,41*,4
Cc1cccc(S(=O)(=O)c2c(N)n(/N=C/c3ccco3)c3nc4ccccc4nc23)c1,-16,-36,32*,6
COc1cccc(-c2nnc(NC(=O)c3ccc(Cl)s3)o2)c1,7,19,/,/
